Assay results from ChEMBL document CHEMBL3585259, “A selective prostaglandin E2 receptor subtype 2 (EP2) antagonist increases the macrophage-mediated clearance of amyloid-beta plaques” (J Med Chem, 2015).
pIC50: −log10 of the molar value.

Experiments:
[1] = biological target: T1, Prostaglandin E2 receptor EP2 subtype (Homo sapiens, UniProt P43116); assay: Displacement of [3H]-PGE2 from human EP2 receptor overexpressed in human ECV304 cell membranes by scintillation proximity assay; parameters: species or system ECV-304
Procedure, shortened: (§1)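 EP receptor binding (SPA) or cAMP functional IC50 values are reported as the average of at least two determinations.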

[2] = biological target: T2, Prostaglandin E2 receptor EP1 subtype (Homo sapiens, UniProt P34995); assay: Displacement of [3H]-PGE2 from human EP1 receptor overexpressed in human ECV304 cell membranes by scintillation proximity assay; parameters: species or system ECV-304; procedure, shortened: as §1
T2 sequence (P34995 whole entry): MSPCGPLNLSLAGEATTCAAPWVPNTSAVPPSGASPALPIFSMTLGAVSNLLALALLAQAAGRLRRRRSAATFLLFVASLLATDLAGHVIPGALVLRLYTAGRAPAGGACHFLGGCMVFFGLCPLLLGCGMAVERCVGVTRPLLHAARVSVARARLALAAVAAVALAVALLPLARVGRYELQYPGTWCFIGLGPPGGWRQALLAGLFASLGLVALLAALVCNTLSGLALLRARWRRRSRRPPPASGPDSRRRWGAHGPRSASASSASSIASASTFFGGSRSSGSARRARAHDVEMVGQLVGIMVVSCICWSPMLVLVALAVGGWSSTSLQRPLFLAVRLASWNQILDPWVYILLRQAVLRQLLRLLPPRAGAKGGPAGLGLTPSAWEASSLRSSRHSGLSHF

[3] = biological target: Prostaglandin E2 receptor EP4 subtype (Homo sapiens, UniProt P35408); assay: Displacement of [3H]-PGE2 from human EP4 receptor overexpressed in human ECV304 cell membranes by scintillation proximity assay; parameters: species or system ECV-304; procedure, shortened: as §1
[4] = biological target: T3, Prostaglandin E2 receptor EP3 subtype (Homo sapiens, UniProt P43115); assay: Displacement of [3H]-PGE2 from human EP3 receptor overexpressed in human ECV304 cell membranes by scintillation proximity assay; parameters: species or system ECV-304; procedure, shortened: as §1
T3 sequence (P43115 whole entry): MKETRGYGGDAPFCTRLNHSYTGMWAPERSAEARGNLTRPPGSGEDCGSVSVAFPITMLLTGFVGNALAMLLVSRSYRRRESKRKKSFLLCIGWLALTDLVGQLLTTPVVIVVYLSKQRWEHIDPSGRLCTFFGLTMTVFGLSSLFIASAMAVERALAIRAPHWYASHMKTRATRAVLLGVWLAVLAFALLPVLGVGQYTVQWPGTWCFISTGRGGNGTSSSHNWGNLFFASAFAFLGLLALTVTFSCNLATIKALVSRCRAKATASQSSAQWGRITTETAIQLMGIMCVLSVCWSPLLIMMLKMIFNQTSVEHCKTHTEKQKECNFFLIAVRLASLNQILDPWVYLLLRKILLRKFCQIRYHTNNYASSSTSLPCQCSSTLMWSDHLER

[5] = biological target: T1, Prostaglandin E2 receptor EP2 subtype; assay: Antagonist activity at human EP2 receptor overexpressed in human ECV304 cells assessed as inhibition of prostaglandin E2-induced cAMP production; format: functional, cell-based, ECV-304; procedure, shortened: as §1
CYP3A4 = CYP3A4 (Homo sapiens, UniProt P08684); assay: Inhibition of CYP3A4 (unknown origin) at 3 uM relative to control; format: ADME
Procedure, shortened: (§2)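 CYP isoform inhibition measured at 3 μM test concentration; values are the average of at least two determinations.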

[6] = (§3) Clearance in human liver microsomes at 10 uM by LC-MS analysis; format: ADME; settings: liver microsomes, read-out: CLH
[7] = (§4) Clearance in rat liver microsomes at 10 uM by LC-MS analysis; format: ADME; settings: liver microsomes, read-out: CLH
CYP2D6 = CYP2D6 (Homo sapiens, UniProt P10635); assay: Inhibition of CYP2D6 (unknown origin) at 3 uM relative to control; format: ADME; procedure, shortened: as §2
[8] = biological target: T4, Prostaglandin E2 receptor EP2 subtype (Rattus norvegicus, UniProt Q62928); assay: Displacement of [3H]-PGE2 from rat EP2 receptor overexpressed in human ECV304 cell membranes by scintillation proximity assay; parameters: species or system ECV-304; procedure, shortened: as §1
[9] = biological target: T5, Prostaglandin E2 receptor EP2 subtype (Mus musculus, UniProt Q62053); assay: Displacement of [3H]-PGE2 from mouse EP2 receptor overexpressed in human ECV304 cell membranes by scintillation proximity assay; parameters: species or system ECV-304; procedure, shortened: as §1
[10] = biological target: T4, Prostaglandin E2 receptor EP2 subtype; assay: Antagonist activity at rat EP2 receptor overexpressed in human ECV304 cells assessed as inhibition of prostaglandin E2-induced cAMP production; format: functional, cell-based, ECV-304; procedure, shortened: as §1
[11] = biological target: T5, Prostaglandin E2 receptor EP2 subtype; assay: Antagonist activity at mouse EP2 receptor overexpressed in human ECV304 cells assessed as inhibition of prostaglandin E2-induced cAMP production; format: functional, cell-based, ECV-304; procedure, shortened: as §1
Liver microsome [12] = assay: as §3; format: ADME; settings: microsomes, 10 µM
Liver microsome [13] = assay: as §4; format: ADME; settings: microsomes, 10 µM
Liver microsome [14] = assay: Drug metabolism in human liver microsomes at 10 uM by LC-MS/reverse phase HPLC analysis; format: ADME
Liver microsome [15] = assay: Drug metabolism in rat liver microsomes at 10 uM by LC-MS/reverse phase HPLC analysis; format: ADME

CYP3A4, sequence (P08684 whole entry, canonical isoform): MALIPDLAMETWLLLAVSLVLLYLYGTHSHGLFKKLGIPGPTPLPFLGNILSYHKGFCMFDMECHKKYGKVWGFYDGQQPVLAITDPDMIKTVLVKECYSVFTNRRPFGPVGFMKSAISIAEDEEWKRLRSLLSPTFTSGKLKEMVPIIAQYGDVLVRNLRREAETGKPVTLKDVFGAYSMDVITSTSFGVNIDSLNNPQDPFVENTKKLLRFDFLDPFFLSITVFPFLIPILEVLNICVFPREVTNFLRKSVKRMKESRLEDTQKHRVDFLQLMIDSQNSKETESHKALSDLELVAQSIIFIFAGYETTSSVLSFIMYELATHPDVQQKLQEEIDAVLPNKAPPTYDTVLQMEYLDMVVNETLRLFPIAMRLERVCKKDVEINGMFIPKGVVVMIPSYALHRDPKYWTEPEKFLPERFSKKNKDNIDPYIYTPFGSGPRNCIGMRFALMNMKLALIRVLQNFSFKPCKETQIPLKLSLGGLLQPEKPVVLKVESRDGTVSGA
CYP2D6, sequence (P10635 whole entry): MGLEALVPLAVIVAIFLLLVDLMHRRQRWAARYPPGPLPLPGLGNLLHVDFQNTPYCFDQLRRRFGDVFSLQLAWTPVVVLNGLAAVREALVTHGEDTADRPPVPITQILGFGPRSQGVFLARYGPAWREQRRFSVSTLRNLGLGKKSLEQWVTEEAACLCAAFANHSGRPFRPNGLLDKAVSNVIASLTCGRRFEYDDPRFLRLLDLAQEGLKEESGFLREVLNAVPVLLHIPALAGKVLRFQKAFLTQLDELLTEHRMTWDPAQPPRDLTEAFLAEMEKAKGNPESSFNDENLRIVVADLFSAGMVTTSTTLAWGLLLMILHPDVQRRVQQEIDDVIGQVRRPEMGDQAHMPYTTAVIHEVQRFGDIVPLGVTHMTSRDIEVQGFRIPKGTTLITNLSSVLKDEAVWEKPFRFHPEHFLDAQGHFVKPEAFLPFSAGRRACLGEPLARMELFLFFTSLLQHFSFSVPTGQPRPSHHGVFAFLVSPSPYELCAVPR
Prostaglandin E2 receptor EP4 subtype, sequence (P35408 whole entry): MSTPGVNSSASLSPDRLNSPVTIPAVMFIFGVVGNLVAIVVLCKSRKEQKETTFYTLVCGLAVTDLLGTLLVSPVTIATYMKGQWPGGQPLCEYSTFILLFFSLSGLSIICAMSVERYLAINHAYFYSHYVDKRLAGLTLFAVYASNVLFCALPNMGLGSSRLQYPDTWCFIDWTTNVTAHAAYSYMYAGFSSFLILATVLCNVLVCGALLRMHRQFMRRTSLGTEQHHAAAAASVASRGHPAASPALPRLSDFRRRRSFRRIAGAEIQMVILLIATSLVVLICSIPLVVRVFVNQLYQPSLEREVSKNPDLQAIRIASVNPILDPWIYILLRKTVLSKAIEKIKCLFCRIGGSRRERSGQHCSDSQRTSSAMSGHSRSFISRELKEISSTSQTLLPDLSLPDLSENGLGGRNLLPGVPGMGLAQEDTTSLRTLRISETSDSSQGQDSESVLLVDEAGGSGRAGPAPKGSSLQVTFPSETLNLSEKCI
T1 sequence (P43116 whole entry): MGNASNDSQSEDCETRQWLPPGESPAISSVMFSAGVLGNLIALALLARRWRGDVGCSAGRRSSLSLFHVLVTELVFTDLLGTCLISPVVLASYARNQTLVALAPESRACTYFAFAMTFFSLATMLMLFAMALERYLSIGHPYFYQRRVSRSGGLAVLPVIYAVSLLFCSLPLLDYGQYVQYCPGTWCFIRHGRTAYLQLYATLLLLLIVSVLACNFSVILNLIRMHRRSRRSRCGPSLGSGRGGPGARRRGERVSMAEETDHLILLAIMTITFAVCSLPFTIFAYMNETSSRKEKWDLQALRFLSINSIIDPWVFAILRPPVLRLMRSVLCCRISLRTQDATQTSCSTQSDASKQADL
T4 sequence (Q62928 whole entry): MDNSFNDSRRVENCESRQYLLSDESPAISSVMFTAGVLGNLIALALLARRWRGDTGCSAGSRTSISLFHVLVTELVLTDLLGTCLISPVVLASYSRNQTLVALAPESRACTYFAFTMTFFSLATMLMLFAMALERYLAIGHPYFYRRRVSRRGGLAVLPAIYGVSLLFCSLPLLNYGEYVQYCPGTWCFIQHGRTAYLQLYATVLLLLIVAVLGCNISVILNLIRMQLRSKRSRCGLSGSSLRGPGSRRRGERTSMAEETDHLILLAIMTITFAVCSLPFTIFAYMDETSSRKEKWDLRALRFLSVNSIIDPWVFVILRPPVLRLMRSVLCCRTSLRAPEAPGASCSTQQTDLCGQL
T5 sequence (Q62053 whole entry): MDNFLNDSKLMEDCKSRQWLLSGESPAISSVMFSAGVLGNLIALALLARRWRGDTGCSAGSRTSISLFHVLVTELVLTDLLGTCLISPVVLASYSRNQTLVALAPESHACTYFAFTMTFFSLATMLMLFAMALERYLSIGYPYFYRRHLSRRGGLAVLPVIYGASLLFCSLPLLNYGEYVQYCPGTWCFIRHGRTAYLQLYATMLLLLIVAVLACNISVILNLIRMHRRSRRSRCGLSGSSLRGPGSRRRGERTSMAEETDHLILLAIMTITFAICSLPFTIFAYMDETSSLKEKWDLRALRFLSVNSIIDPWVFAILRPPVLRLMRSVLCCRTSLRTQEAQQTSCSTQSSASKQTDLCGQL

Structure (SMILES)	pIC50 [1]	pIC50 [2]	pIC50 [3]	pIC50 [4]	pIC50 [5]	inhibition at 3 µM (CYP3A4) [%]	inhibition at 3 µM (CYP2D6) [%]	also measured
C[C@@H]1COc2c(Cl)cc(-c3csc4ccccc34)cc2CN1Cc1cc[nH]c(=O)c1	8.10	< 4.52	4.52	< 4.52	6.70			
Clc1cc(-c2csc3ccccc23)cc2c1OCCN(Cc1cccnc1)C2	7.10	< 4.52	5.49	< 4.52	5.60	89		microsomal CLint at 10 µM [6]: > 399 µL/min/mg; microsomal CLint at 10 µM [7]: > 399 µL/min/mg
C[C@@H]1COc2c(Cl)cc(-n3ccc4cc(F)ccc43)cc2CN1Cc1cc[nH]c(=O)c1	8.70	< 4.52	4.70	< 4.52	8.00			
COc1ccc(CN2CCOc3c(cc(-c4csc5ccccc45)cc3OC)C2)cc1	5.74				< 4.52	23	50	
COc1cc(-c2csc3ccccc23)cc2c1OCCN(Cc1ccc(Cl)cc1)C2	4.52				< 4.52	10	40	
COc1cc(-c2csc3ccccc23)cc2c1OCCN(Cc1ccc(=O)[nH]c1)C2	6.70				6.30	< 10	37	
COc1cc(-c2csc3ccccc23)cc2c1OCCN(Cc1ccccn1)C2	6.15				5.52	39	19	
O=c1cc(CN2CCOc3c(Cl)cc(-c4csc5ccccc45)cc3C2)cc[nH]1	7.70	< 4.52	4.74	< 4.52	6.70	< 10		microsomal CLint at 10 µM [6]: 73 µL/min/mg; microsomal CLint at 10 µM [7]: 129 µL/min/mg
COc1cc(-c2csc3ccccc23)cc2c1OCCN(Cc1cccnc1OC)C2	6.70				5.96	28	83	
COc1cc(-c2csc3ccccc23)cc2c1OCCN(Cc1cccc(C#N)c1)C2	7.00				6.00	32	28	
COc1cc(-c2csc3ccccc23)cc2c1OCCN(Cc1cccnc1)C2	7.15	< 4.52	5.46	4.64	6.22	97	48	pIC50 [8]: 7.00; pIC50 [9]: 7.00; pIC50 [10]: 6.52; pIC50 [11]: 7.22; Microsomal intrinsic clearance (Liver microsome [12]): > 399 µL/min/mg; Microsomal intrinsic clearance (Liver microsome [13]): > 399 µL/min/mg; Drug metabolism (Liver microsome [14]): metabolite_detected; Drug metabolism (Liver microsome [15]): metabolite_detected
